Data set [1] in a line: Plasma protein binding in human by equilibrium dialysis method. The data set is classed as ADME, cell-free. Conditions: read-out: PPB (converted).
Data set [2] can be described thus: Plasma protein binding in chimeric mouse transplanted with rat hepatocytes by equilibrium dialysis method. The data set is classed as ADME, cell-free, Hepatocyte. Conditions: read-out: PPB (converted). The procedure, abridged: (§1)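 Compound at 1 µg/mL incubated in plasma of h-PXB or r-PXB mice; bound fraction determined by equilibrium dialysis.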
A general note: Equilibrium dialysis compares concentrations on both sides of a semipermeable membrane.

A short description of data set [3]: Plasma protein binding in chimeric mouse transplanted with human hepatocytes by equilibrium dialysis method. The class given is ADME, cell-free, Hepatocyte. Conditions: read-out: PPB (converted). The gist of the method:
as §1

Data set [4] in a line: Clearance in rat at 3.2 mg/kg, po. The data set is classed as ADME, organism-based. Conditions: in vivo. Also noted: dose 3.2 mg/kg, route oral.
A short description of data set [5]: Oral bioavailability in rat at 3.2 mg/kg. Conditions: in vivo. The data set is classed as ADME, organism-based.
The nature of data set [6]: AUC in rat at 3.2 mg/kg, po. The data set is classed as ADME, organism-based. Set-up: dose 3.2 mg/kg, route oral. Conditions: plasma.
Data set [7] can be described thus: Oral bioavailability in chimeric mouse transplanted with rat hepatocytes at 3 mg/kg. The data set is classed as ADME, organism-based, Hepatocyte.
Data set [8] can be described thus: Cmax in rat at 3.2 mg/kg, po. The class given is ADME, organism-based. Conditions: in vivo. Set-up: dose 3.2 mg/kg, route oral.
Data set [9] in a line: Clearance in chimeric mouse transplanted with rat hepatocytes at 3 mg/kg, po. Also noted: dose 3 mg/kg, route oral. The data set is classed as ADME, organism-based, Hepatocyte. The gist of the method:
(§2)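 Single 3 mg/kg oral dose of compound in 50% PEG400 with equimolar HCl in saline to h-PXB or r-PXB mice (n=3~4). Orbital-vein blood (heparinized) taken over 0–6 hr; plasma stored at -30°C and assayed by LC/MS/MS. Non-compartmental analysis: Cmax from observed values, AUC by trapezoidal rule extrapolated to infinity, CLoral = Dose/AUCpo.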

The nature of data set [10]: Cmax in chimeric mouse transplanted with rat hepatocytes at 3 mg/kg, po. The class given is ADME, organism-based, Hepatocyte. Set-up: dose 3 mg/kg, route oral. The procedure, abridged:
as §2

Data set [11] is described as follows: AUC in chimeric mouse transplanted with rat hepatocytes at 3 mg/kg, po. The class given is ADME, organism-based, Hepatocyte. Set-up: dose 3 mg/kg, route oral. The procedure, abridged:
as §2

Data set [12] is described as follows: AUC in human at 10 mg, po. The data set is classed as ADME, organism-based. Conditions: plasma.
Data set [13] can be described thus: Clearance in human at 10 mg, po. The class given is ADME, organism-based. Conditions: in vivo.
Data set [14] is described as follows: Cmax in human at 10 mg, po. The class given is ADME, organism-based. Also noted: dose 10 mg, route oral. Conditions: in vivo.
The nature of data set [15]: Clearance in chimeric mouse transplanted with human hepatocytes at 3 mg/kg, po. Set-up: dose 3 mg/kg, route oral. The data set is classed as ADME, organism-based, Hepatocyte. The gist of the method:
as §2

Data set [16] can be described thus: Oral bioavailability in chimeric mouse transplanted with human hepatocytes at 3 mg/kg. The class given is ADME, organism-based, Hepatocyte.
Data set [17] can be described thus: AUC in chimeric mouse transplanted with human hepatocytes at 3 mg/kg, po. The data set is classed as ADME, organism-based, Hepatocyte. Set-up: dose 3 mg/kg, route oral. The procedure, abridged: as §2
Data set [18] is described as follows: Total clearance in rat at 3 mg/kg, iv. Also noted: dose 3 mg/kg, route intravenous. The class given is ADME, organism-based. Conditions: in vivo.

The text below walks through data of ChEMBL document CHEMBL3526077, “Prediction of human metabolism of FK3453 by aldehyde oxidase using chimeric mice transplanted with human or rat hepatocytes” (Drug Metab Dispos, 2012).

In general, CL/F refers to the apparent clearance, not corrected for the fraction that reaches the circulation. A word on the bioavailability: it is the share of a dose that reaches the circulation, judged against a reference dose that is usually intravenous. A low value points to poor availability. What is called AUC is concentration integrated over time. Higher therefore signals more exposure. As usually defined, the Cmax is the peak of the concentration-time curve. Usually clearance stands for the volume of plasma or blood freed of the substance per unit of time. High values mean a high capacity for elimination, low ones a low capacity for elimination. With `CC(C)n1nc(-c2cnc(N)nc2-c2ccccc2)ccc1=O`, the fraction unbound in data set [1] was 0.228; in [2] it was 0.233; in data set [3] it was 0.205. Moreover, the CL/F came to 29.8 mL/min/kg in [4], 61.6 mL/min/kg in data set [9], 1090 mL/min/kg in data set [13] and 234 mL/min/kg in data set [15]. For the same compound, the bioavailability in [5] was determined as 34.6%; in data set [7], 52.6%; in data set [16], 29.4%. For the same compound, the exposure (AUC) in data set [6] was 1790 ng·h/mL; in data set [11], 811 ng·h/mL; in data set [12], 2.19 ng·h/mL; in data set [17], 214 ng·h/mL. For the same compound, the Cmax stood at 544 ng/mL in [8], 856 ng/mL in data set [10] and 1.5 ng/mL in data set [14]. In data set [18], this compound displayed a clearance of 10.8 mL/min/kg.
